In brackets after ≈: the same amount, converted by molar mass. Activity calls are given as the source filed them. The rule behind the calls is not given here.
Assays:
[1] = test system: Mycobacterium tuberculosis; assay: Antitubercular activity against Mycobacterium tuberculosis H37Rv by Alamar blue assay; format: functional
In short: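 M. tuberculosis in 7H9 medium with ADC and 0.05% Tween 80; MIC by microplate Alamar Blue assay.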

Staphylococcus aureus [2] = assay: Antibacterial activity against […] Staphylococcus aureus ATCC 29213 after 16 hrs by spectrophotometric analysis; format: functional; details: ATCC 29213, 16 h
Enterococcus faecalis [3] = assay: Antibacterial activity against vancomycin-susceptible Enterococcus faecalis clinical isolates after 24 hrs by CLSI […] broth microdilution method; format: functional; details: for MBC: read-out: MBC99.9
In short: (§1)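 CLSI broth microdilution on clinical isolates. Log-phase bacteria in saline at 1–2 × 10⁵ CFU/mL were mixed with compounds diluted in LB, final 0.097–100 μg/mL, for 24 h at 37 °C. MIC is the lowest concentration with total growth inhibition. For MBC, clear wells were plated on sheep-blood agar for 18 h; >99.9% kill versus untreated control. Triplicate.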

Staphylococcus aureus [4] = assay: Antibacterial activity against methicillin-resistant Staphylococcus aureus clinical isolates after 24 hrs by CLSI […] broth microdilution method; format: functional; details: for MBC: read-out: MBC99.9; in short: as §1
Enterococcus faecalis [5] = assay: Antibacterial activity against vancomycin-resistant Enterococcus faecalis clinical isolates after 24 hrs by CLSI […] broth microdilution method; format: functional; details: for MBC: read-out: MBC99.9; in short: as §1
Staphylococcus aureus [6] = assay: Antibacterial activity against methicillin-susceptible Staphylococcus aureus clinical isolates after 24 hrs by CLSI […] broth microdilution method; format: functional; details: for MBC: read-out: MBC99.9; in short: as §1
[7] = Cytotoxicity against human MRC5 cells assessed as reduction in cell viability after 24 hrs by MTT assay; format: toxicity, cell-based; details: mrc5, 24 h
In short: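 MRC-5 lung fibroblasts (DMEM, 10% heat-inactivated calf serum, 37 °C, 5% CO₂) at 10⁴ cells/well were exposed 24 h to twofold serial dilutions in DMEM. Then 1 mg/ml MTT in serum-free DMEM for 3 h, DMSO solubilisation, A570. Cytotoxicity % = 100 − (sample OD/untreated OD) × 100; TD₅₀/TD₉₀ are concentrations cutting viability 50/90%.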

[8] = Therapeutic index, ratio of TD90 for human MRC5 cells to MBC for […] Staphylococcus aureus ATCC 29213; format: cell-based; details: read-out: TI
In short: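 Ratio of TD₉₀ (MTT assay on MRC-5, 24 h exposure) to MBC against MRSA ATCC 29213 (LB tube assay, wash-out and overnight regrowth by OD600).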

Staphylococcus aureus [9] = assay: Antibacterial activity against methicillin-susceptible Staphylococcus aureus; format: functional
[10] = biological target: T1, Cell division protein FtsZ (Staphylococcus aureus) (UniProt P0A031); assay: Inhibition of Staphylococcus aureus FtsZ assessed as alteration in septum formation at 0.5 ug/ml after 16 hrs by transmission electron microscopic analysis
T1 sequence (whole entry): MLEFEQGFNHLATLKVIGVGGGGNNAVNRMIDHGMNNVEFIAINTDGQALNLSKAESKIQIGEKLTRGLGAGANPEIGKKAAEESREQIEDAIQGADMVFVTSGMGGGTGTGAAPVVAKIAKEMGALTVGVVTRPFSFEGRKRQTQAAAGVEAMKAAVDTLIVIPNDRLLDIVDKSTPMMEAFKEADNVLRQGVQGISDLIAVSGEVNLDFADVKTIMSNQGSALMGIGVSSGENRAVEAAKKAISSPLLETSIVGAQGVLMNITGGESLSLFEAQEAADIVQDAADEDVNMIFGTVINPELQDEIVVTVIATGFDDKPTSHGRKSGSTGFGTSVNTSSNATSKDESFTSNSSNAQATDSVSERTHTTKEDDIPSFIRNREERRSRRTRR
In short: (§2)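 S. aureus at 10⁹ cells/ml grown 16 h at 37 °C with compound, untreated control included. Cells were pelleted at 3100 × g for 5 min, fixed in 2.5% glutaraldehyde in 0.1 M Na cacodylate pH 7.4 for 1 h at 4 °C, post-fixed in 1% OsO₄ for 1 h at 4 °C, and examined by TEM for septum and ultrastructure.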

[11] = test system: Mycolicibacterium smegmatis; assay: Inhibition of FtsZ polymerization in GFP-tagged Mycobacterium smegmatis assessed as presence of elongated cells with enlarged bacterial pole at 4 ug/ml by fluorescence-based microscopic analysis
In short: (§3)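 GFP-expressing M. smegmatis or M. tuberculosis grown at subMIC concentrations on glass coverslips in 7H9/ADC/Tween 80. Cells were fixed with phosphate-buffered 4% paraformaldehyde and examined by fluorescence microscopy at 100× for cell morphology.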

[12] = biological target: T1, Cell division protein FtsZ (Staphylococcus aureus); assay: Inhibition of Staphylococcus aureus FtsZ assessed as increase in cell volume at 0.5 ug/ml after overnight incubation by phase-contrast light microscopic analysis
In short: (§4)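 S. aureus grown overnight with compound at levels starting from the previously determined MIC. Untreated cultures served as negative control. Examined by phase-contrast microscopy at 630×.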

[13] = test system: Mycobacterium tuberculosis; assay: Inhibition of FtsZ polymerization in GFP-tagged Mycobacterium tuberculosis assessed as presence of elongated cells with enlarged bacterial pole at 4 ug/ml by fluorescence-based microscopic analysis; in short: as §3
[14] = test system: Mycolicibacterium smegmatis; assay: Inhibition of FtsZ polymerization in GFP-tagged Mycobacterium smegmatis assessed as presence of elongated cells with enlarged bacterial pole at 0.5 ug/ml by fluorescence-based microscopic analysis; in short: as §3
[15] = test system: Mycobacterium tuberculosis; assay: Inhibition of FtsZ polymerization in GFP-tagged Mycobacterium tuberculosis assessed as presence of elongated cells with enlarged bacterial pole at 8 ug/ml by fluorescence-based microscopic analysis; in short: as §3
[16] = biological target: T1, Cell division protein FtsZ (Staphylococcus aureus); assay: Inhibition of Staphylococcus aureus FtsZ assessed as alteration in septum formation at 0.25 ug/ml after 16 hrs by transmission electron microscopic analysis; in short: as §2
[17] = biological target: T1, Cell division protein FtsZ (Staphylococcus aureus); assay: Inhibition of Staphylococcus aureus FtsZ assessed as bacterial swelling at 0.25 ug/ml after overnight incubation by phase-contrast light microscopic analysis; in short: as §4
[18] = biological target: T1, Cell division protein FtsZ (Staphylococcus aureus); assay: Inhibition of Staphylococcus aureus FtsZ assessed as increase in cell volume at 0.25 ug/ml after overnight incubation by phase-contrast light microscopic analysis; in short: as §4
[19] = biological target: T1, Cell division protein FtsZ (Staphylococcus aureus); assay: Inhibition of Staphylococcus aureus FtsZ assessed as cellular desegregation at 0.25 ug/ml after overnight incubation by phase-contrast light microscopic analysis; in short: as §4

SMILES | MBC (Staphylococcus aureus [2]) | MIC (Staphylococcus aureus [2]) | MIC90 (Enterococcus faecalis [3]) | MBC (Enterococcus faecalis [3]) | MIC90 (Staphylococcus aureus [4]) | MBC (Staphylococcus aureus [4]) | MIC90 (Enterococcus faecalis [5]) | MBC (Enterococcus faecalis [5]) | MIC90 (Staphylococcus aureus [6]) | MBC (Staphylococcus aureus [6]) | TD90 [7] | selectivity ratio [8] | other results
NC(=O)c1c(F)ccc(OCC2COc3cc(Cl)c(Cl)cc3O2)c1F (configuration not stated) | 5 mg/L (≈ 12.8 µM) | 2.5 mg/L (≈ 6.41 µM) | 6.25 mg/L (≈ 16 µM) | 50 mg/L (≈ 128 µM) | 3.12 mg/L | 6.25 mg/L (≈ 16 µM) | 12.5 mg/L (≈ 32 µM) | 50 mg/L (≈ 128 µM) | 3.12 mg/L | 6.25 mg/L | – | – | MIC [1]: 16 mg/L (≈ 41 µM)
NC(=O)c1c(F)ccc(OCc2ccc3c(c2)OCCO3)c1F | 100 mg/L (≈ 311 µM) | 100 mg/L (≈ 311 µM) | – | – | – | – | – | – | – | – | – | – | –
NC(=O)c1c(F)ccc(OCC2COc3ccc(Br)cc3O2)c1F (configuration not stated) | 0.625 mg/L (≈ 1.56 µM) | 0.625 mg/L (≈ 1.56 µM) | – | – | – | – | – | – | – | – | > 800 µg/mL | > 1280 | –
NC(=O)c1c(F)ccc(OCC2COc3ccc([N+](=O)[O-])cc3O2)c1F (configuration not stated) | 2.5 mg/L (≈ 6.83 µM) | 1.25 mg/L (≈ 3.41 µM) | – | – | – | – | – | – | – | – | – | – | –
NC(=O)c1c(F)ccc(OC[C@@H]2COc3ccc(Cl)cc3O2)c1F | – | – | 25 mg/L (≈ 70.3 µM) | 50 mg/L (≈ 141 µM) | 1 µM | 0.78 mg/L (≈ 2.19 µM) | 25 mg/L (≈ 70.3 µM) | 50 mg/L (≈ 141 µM) | 0.5 µM | 1 µM | – | – | MIC [1]: 8 mg/L (≈ 22.5 µM); MIC90 (Staphylococcus aureus [9]): 0.7 µM (≈ 0.249 µg/mL); inhibition [10]: Active; inhibition [11]: Active; inhibition [12]: Active; inhibition [13]: Active
CCCCCCCCCOc1ccc(F)c(C(N)=O)c1F | 1 mg/L (≈ 3.34 µM) | 1 mg/L (≈ 3.34 µM) | 6.25 mg/L (≈ 20.9 µM) | 12.5 mg/L (≈ 41.8 µM) | 0.39 mg/L | 0.78 mg/L (≈ 2.61 µM) | 12.5 mg/L (≈ 41.8 µM) | 25 mg/L (≈ 83.5 µM) | 0.19 mg/L | 0.19 mg/L | > 200 µg/mL | > 200 | MIC [1]: 16 mg/L (≈ 53.4 µM); inhibition [14]: Active; inhibition [15]: Active; inhibition [16]: Active; inhibition [17]: Active; inhibition [18]: Active; inhibition [19]: Active
CS(=O)(=O)Nc1ccc2c(c1)OC(COc1ccc(F)c(C(N)=O)c1F)CO2 (configuration not stated) | – | > 100 mg/L | – | – | – | – | – | – | – | – | – | – | –
NC(=O)c1c(F)ccc(OCC2CCc3ccccc3C2)c1F (configuration not stated) | – | > 100 mg/L | – | – | – | – | – | – | – | – | – | – | –
NC(=O)c1c(F)ccc(OCC2COc3ccc(I)cc3O2)c1F (configuration not stated) | 0.625 mg/L (≈ 1.4 µM) | 0.313 mg/L (≈ 0.7 µM) | 6.25 mg/L (≈ 14 µM) | 12.5 mg/L (≈ 28 µM) | 0.39 mg/L | 1.56 mg/L (≈ 3.49 µM) | 6.25 mg/L (≈ 14 µM) | 25 mg/L (≈ 55.9 µM) | 0.78 mg/L | 3.12 mg/L | > 800 µg/mL | > 1280 | –
NC(=O)c1c(F)ccc(OCC2CCc3ccccc3O2)c1F (configuration not stated) | 5 mg/L (≈ 15.7 µM) | 5 mg/L (≈ 15.7 µM) | – | – | – | – | – | – | – | – | – | – | –
C=Cc1ccc2c(c1)OC(COc1ccc(F)c(C(N)=O)c1F)CO2 (configuration not stated) | 1.25 mg/L (≈ 3.6 µM) | 0.625 mg/L (≈ 1.8 µM) | – | – | – | – | – | – | – | – | > 800 µg/mL | > 640 | –

From ChEMBL document CHEMBL3856196, “3-(Benzodioxan-2-ylmethoxy)-2,6-difluorobenzamides bearing hydrophobic substituents at the 7-position of the benzodioxane nucleus potently inhibit methicillin-resistant Sa and Mtb cell division” (Eur J Med Chem, 2016)
